Data reported in ChEMBL document CHEMBL1152729, “Ceramides: branched alkyl chains in the sphingolipid siblings of diacylglycerol improve biological potency” (Bioorg Med Chem, 2009).

Assays:
SUP-T1 [1] = assay: Induction of early apoptosis in human SupT1 cells at 25 uM after 24 hrs using annexin V-FITC staining by FACS; format: functional
Procedure, shortened: (§1)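 SupT1 cells treated for 24 h at different compound concentrations, then harvested and washed in PBS. Phosphatidylserine exposure was detected by Annexin V-FITC staining and flow cytometry. Brightly stained cells were counted as apoptotic.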

NHDF = assay: Cytotoxicity against NHDF after 24 hrs by CellTiter-Blue assay; format: cell-based; settings: Homo sapiens
Procedure, shortened: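 Normal human dermal fibroblasts grown in fibroblast medium and treated for 24 h with serial compound dilutions. Viability was measured by resorufin fluorescence (560/590 nm ex/em) as percent of the no-drug control. IC50 was taken from the dose-response fit as a single determination.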

MDA-MB-231 = assay: Cytotoxicity against human MDA-MB-231 cells after 24 hrs by CellTiter-Blue assay; format: functional, cell-based; settings: MDA-MB-231, 24 h
Procedure, shortened: (§2)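 MCF-7 or MDA-MB231 cells kept in DMEM with 10% FBS and penicillin-streptomycin. The cells were exposed for 24 h to serial dilutions of compound, diluted in medium at 37 °C from 50 mM DMSO stocks. Viability was read by resazurin-to-resorufin fluorescence at 560/590 nm ex/em and normalized to the no-drug control. Dose-response fits gave IC50s, averaged over three experiments ± SD.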

SUP-T1 [2] = assay: Cytotoxicity against human SupT1 cells after 24 hrs by CellTiter-Blue assay; format: functional, cell-based
Procedure, shortened: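 SupT1 cells cultured in RPMI with 10% FBS and penicillin-streptomycin, then incubated 24 h with serially diluted compound from 50 mM DMSO stocks. CellTiter-Blue resazurin reduction was read at 560/590 nm and normalized to the no-drug control as percent viability. IC50s came from the fitted dose-response curve of each experiment and were averaged over three experiments ± SD.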

MCF7 = assay: Cytotoxicity against human MCF7 cells after 24 hrs by CellTiter-Blue assay; format: functional, cell-based; settings: MCF7, 24 h; procedure, shortened: as §2
SUP-T1 [3] = assay: Induction of early apoptosis in human SupT1 cells after 24 hrs using annexin V-FITC staining by FACS; format: functional, cell-based; procedure, shortened: as §1
SUP-T1 [4] = assay: Induction of apoptosis in human SupT1 cells after 24 hrs using DiOC6 staining by FACS; format: functional, cell-based
Procedure, shortened: (§3)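 SupT1 cells exposed to varying compound concentrations for 24 h, then collected and PBS-washed. Mitochondrial depolarization was detected by 10 μM DiOC6 staining and flow cytometry. Cells with reduced DiOC6 staining were gated as apoptotic.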

SK-BR-3 = assay: Cytotoxicity against human SKBR3 cells after 24 hrs by CellTiter-Blue assay; format: functional, cell-based; settings: SK-BR-3, 24 h
Procedure, shortened: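 SKBR3 breast cancer cells grown in DMEM with 10% FBS and penicillin-streptomycin. The cells were treated for 24 h with serial compound dilutions made in 37 °C medium from 50 mM DMSO stocks. Resorufin fluorescence (560/590 nm ex/em) was expressed as percent of the untreated control. Curve fitting gave IC50s, with the mean of three repeats ± SD.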

SUP-T1 [5] = assay: Induction of apoptosis in human SupT1 cells at 25 uM after 24 hrs using DiOC6 staining by FACS; format: functional; procedure, shortened: as §3
SUP-T1 [6] = assay: Induction of early apoptosis in human SupT1 cells at 50 uM after 24 hrs using annexin V-FITC staining by FACS; format: functional; procedure, shortened: as §1
SUP-T1 [7] = assay: Induction of apoptosis in human SupT1 cells at 50 uM after 24 hrs using DiOC6 staining by FACS; format: functional; procedure, shortened: as §3

| Compound | IC50 (NHDF) [µM] | IC50 (MDA-MB-231) [µM] | IC50 (SUP-T1 [2]; Homo sapiens, SUP-T1, 24 h) [µM] | IC50 (MCF7) [µM] | Activity (SUP-T1 [3]) | Activity (SUP-T1 [4]) | IC50 (SK-BR-3) [µM] | further results |
| --- | --- | --- | --- | --- | --- | --- | --- | --- |
| CCCCCCCCCCC(=O)N[C@@H](CO)[C@H](O)/C=C/CC(CC(C)C)CC(C)C | 45.4 | 22.4 | 15.5 | 16.3 | Dose-dependent effect | Dose-dependent effect | 10.2 | Activity (SUP-T1 [1]): 66.16%; Activity (SUP-T1 [5]): 75.15% |
| CCCCCCCCCCCCC/C=C/[C@@H](O)[C@H](CO)NC(C)=O (stereo in doubt; 1) | 66.5 | 35.4 | – | 45.4 | Dose-dependent effect | Dose-dependent effect | 49.2 | IC50 (SUP-T1 [2]; sup-t1): 41.4 µM; Activity (SUP-T1 [6]): 42.33%; Activity (SUP-T1 [7]): 56.14% |
| CCCCCCCCCC/C=C/[C@@H](O)[C@H](CO)NC(=O)CC(CC(C)C)CC(C)C | – | – | 29.1 | – | – | – | – | – |
| CCCCCCCCCCCC[C@@H](O)[C@H](CO)NC(=O)CC(CC(C)C)CC(C)C | – | – | 76.3 | – | – | – | – | – |
| CCCCCC(=O)N[C@@H](CO)[C@H](O)/C=C/CC(CC(C)C)CC(C)C | – | – | 52.9 | – | – | – | – | – |
| CCCCCCCCCCCCC/C=C/[C@@H](O)[C@H](CO)NC(=O)CCCCC | – | – | 48 | – | – | – | – | – |
